# From ChEMBL document CHEMBL1255355, “Characterization of a naturally occurring class D beta-lactamase from Achromobacter xylosoxidans” (Antimicrob Agents Chemother, 2008)
# Activity calls are given as the source filed them. The rule behind the calls is not given here.
# Columns and labels:
# [1] = system: Achromobacter xylosoxidans; test: Antibacterial activity against Achromobacter xylosoxidans TB1 in presence of 4 ug/ml clavulanic acid by agar dilution method; format: functional
# Method in brief: (§1)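 MICs of β-lactams measured by agar dilution, with interpretation per CLSI guidelines. Combination tests used clavulanic acid or tazobactam at a fixed 4 μg/ml. Reference strain CIP69598 and clinical isolates MER, TB1, LOL and DUC, identified by API 32-GN. Cultures routinely grown in TS broth at 37°C.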
# [2] = system: Achromobacter xylosoxidans; test: Antibacterial activity against Achromobacter xylosoxidans TB1 by agar dilution method; format: functional; method in brief: as §1
# [3] = system: Achromobacter xylosoxidans; test: Antibacterial activity against Achromobacter xylosoxidans MER in presence of 4 ug/ml clavulanic acid by agar dilution method; format: functional; method in brief: as §1
# Escherichia coli [4] = test: microbe, parasite or virus in culture; format: functional; conditions: TOP10
# [5] = system: Achromobacter xylosoxidans; test: Antibacterial activity against Achromobacter xylosoxidans LOL by agar dilution method; format: functional; method in brief: as §1
# Escherichia coli [6] = test: Antibacterial activity against Escherichia coli TOP10 by agar dilution method; format: functional
# Method in brief: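 MIC determined by agar dilution; results interpreted per CLSI guidelines. E. coli TOP10 serves as the cloning host. Bacteria were routinely grown in Trypticase soy broth at 37°C.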
# [7] = system: Achromobacter xylosoxidans; test: Antibacterial activity against Achromobacter xylosoxidans MER by agar dilution method; format: functional; method in brief: as §1
# Escherichia coli [8] = test: Antibacterial activity against Escherichia coli TOP10 harboring recombinant p6S3 expressing beta lactamase OXA-114a in presence of 4 ug/ml clavulanic acid by agar dilution method; format: functional
# Method in brief: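 Agar dilution MIC with clavulanic acid held at a fixed 4 μg/ml; interpreted per CLSI guidelines. Host E. coli TOP10 was electroporated with p6S3, a kanamycin-resistant pBK-CMV vector carrying a Sau3AI partial-digest fragment of A. xylosoxidans CIP69598 genomic DNA. Routine growth was in Trypticase soy broth at 37°C.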
# [9] = system: Achromobacter xylosoxidans; test: Antibacterial activity against Achromobacter xylosoxidans LOL in presence of 4 ug/ml clavulanic acid by agar dilution method; format: functional; method in brief: as §1
# [10] = system: Achromobacter xylosoxidans; test: Antibacterial activity against Achromobacter xylosoxidans DUC by agar dilution method; format: functional; method in brief: as §1
# [11] = system: Achromobacter xylosoxidans; test: Antibacterial activity against Achromobacter xylosoxidans CIP69598 by agar dilution method; format: functional; method in brief: as §1
# [12] = system: Achromobacter xylosoxidans; test: Antibacterial activity against Achromobacter xylosoxidans CIP69598 in presence of 4 ug/ml clavulanic acid by agar dilution method; format: functional; method in brief: as §1
# [13] = system: Achromobacter xylosoxidans; test: Antibacterial activity against Achromobacter xylosoxidans DUC in presence of 4 ug/ml clavulanic acid by agar dilution method; format: functional; method in brief: as §1
# Escherichia coli [14] = test: Antibacterial activity against Escherichia coli TOP10 in presence of 4 ug/ml clavulanic acid by agar dilution method; format: functional
# Method in brief: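 Agar dilution MICs of β-lactams, with clavulanic acid held at a fixed 4 μg/ml alongside each β-lactam. Results were interpreted against CLSI guidelines. Strains were routinely grown in Trypticase soy broth at 37°C. The E. coli TOP10 host was tested, including TOP10 carrying a pBK-CMV clone of the chromosomal A. xylosoxidans CIP69598 class D β-lactamase gene.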
# [15] = system: Achromobacter xylosoxidans; test: Activity of Achromobacter xylosoxidans CIP69598 beta-lactamase OXA-114a expressed in Escherichia coli TOP10 assessed as compound hydrolysis
# Method in brief: (§2)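 OXA-114a purified from E. coli TOP10(p6S3) grown overnight in TS broth with kanamycin 30 μg/ml and ampicillin 50 μg/ml, by sonication, spermine, Q-Sepharose (pH 8.8) and S-Sepharose (pH 6.5) steps. Initial hydrolysis rates read by UV spectrophotometry at 30°C in 100 mM Tris-H2SO4-300 mM K2SO4 pH 7.0 with 10 mM NaHCO3. kcat and Km are means of three independent experiments.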
# [16] = system: Achromobacter xylosoxidans; test: Induction of Achromobacter xylosoxidans CIP69598 beta-lactamase OXA-114a expressed in Escherichia coli TOP10 assessed as imipenem hydrolysis
# Method in brief: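 Hydrolysis measured with 100 μM benzylpenicillin or imipenem as substrate. One unit hydrolyzes 1 μmol substrate/min. Protein measured against a bovine albumin standard.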
# [17] = system: Achromobacter xylosoxidans; test: Ratio of Kcat to Km for Achromobacter xylosoxidans CIP69598 beta-lactamase OXA-114a expressed in Escherichia coli TOP10; set-up: unit not given here; method in brief: as §2
# Escherichia coli [18] = test: Antibacterial activity against Escherichia coli TOP10 harboring recombinant p6S3 expressing beta lactamase OXA-114a in presence of 4 ug/ml Tazobactam by agar dilution method; format: functional
# Method in brief: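 MICs by agar dilution, with tazobactam held at a fixed 4 μg/ml and results read against CLSI guidelines. Strain is E. coli TOP10 carrying p6S3, a kanamycin-resistant pBK-CMV vector holding a partial Sau3AI fragment of A. xylosoxidans CIP69598 genomic DNA. It was selected on ticarcillin 50 mg/liter plus kanamycin 30 mg/liter. Cultures were routinely grown in TS broth at 37°C.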
# Escherichia coli [19] = test: Antibacterial activity against Escherichia coli TOP10 in presence of 4 ug/ml Tazobactam by agar dilution method; format: functional
# Method in brief: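 Plasmid-free E. coli TOP10 cloning host, tested by agar dilution MIC with tazobactam at a fixed 4 μg/ml and interpreted per CLSI guidelines. Cultures were routinely grown in Trypticase soy broth at 37°C.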
# [20] = system: Achromobacter xylosoxidans; test: Antibacterial activity against Achromobacter xylosoxidans DUC in presence of 4 ug/ml Tazobactam by agar dilution method; format: functional; method in brief: as §1
# [21] = system: Achromobacter xylosoxidans; test: Antibacterial activity against Achromobacter xylosoxidans CIP69598 in presence of 4 ug/ml Tazobactam by agar dilution method; format: functional; method in brief: as §1
# [22] = Inhibition of Achromobacter xylosoxidans CIP69598 beta-lactamase OXA-114a expressed in Escherichia coli TOP10 assessed as reduction of benzyl-penicillin hydrolysis
# Method in brief: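 Ki obtained by competition with benzylpenicillin as reporter substrate. Purified enzyme, 30°C, 100 mM Tris-H2SO4-300 mM K2SO4 pH 7.0 with 10 mM NaHCO3. Initial rates read by UV spectrophotometry. Means of three independent experiments.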
# [23] = system: Achromobacter xylosoxidans; test: Antibacterial activity against Achromobacter xylosoxidans LOL in presence of 4 ug/ml Tazobactam by agar dilution method; format: functional; method in brief: as §1
# [24] = system: Achromobacter xylosoxidans; test: Antibacterial activity against Achromobacter xylosoxidans MER in presence of 4 ug/ml Tazobactam by agar dilution method; format: functional; method in brief: as §1
# [25] = system: Achromobacter xylosoxidans; test: Antibacterial activity against Achromobacter xylosoxidans TB1 in presence of 4 ug/ml Tazobactam by agar dilution method; format: functional; method in brief: as §1
SMILES,MIC [2] [µg/mL],MIC (Escherichia coli [4]) [µg/mL],MIC [5] [µg/mL],MIC (Escherichia coli [6]) [µg/mL],MIC [7] [µg/mL],MIC [10] [µg/mL],MIC [11] [µg/mL],kcat [15] [s⁻¹],other results
CC1(C)S[C@@H]2[C@H](NC(=O)[C@H](N)c3ccc(O)cc3)C(=O)N2[C@H]1C(=O)O [AMOXICILLIN],8,16,> 64,2,2,1,16,,MIC [1]: 8 µg/mL; MIC [3]: 1 µg/mL; MIC (Escherichia coli [8]): 16 µg/mL; MIC [9]: 8 µg/mL; MIC [12]: 4 µg/mL; MIC [13]: 1 µg/mL; MIC (Escherichia coli [14]): 2 µg/mL
C[C@H]1[C@H](NC(=O)/C(=N\OC(C)(C)C(=O)O)c2csc(N)n2)C(=O)N1S(=O)(=O)O [AZTREONAM],> 64,,> 64,,> 64,> 64,> 64,,
Cc1onc(-c2ccccc2)c1C(=O)N[C@@H]1C(=O)N2[C@@H]1SC(C)(C)[C@@H]2C(=O)O,,,,,,,,< 0.01,
CO[C@@]1(NC(=O)Cc2cccs2)C(=O)N2C(C(=O)O)=C(COC(N)=O)CS[C@@H]21 [CEFOXITIN],> 64,4,> 64,4,> 64,> 64,> 64,< 0.01,Activity [16]: inactive
CC(C)(O/N=C(\C(=O)N[C@@H]1C(=O)N2C(C(=O)[O-])=C(C[n+]3ccccc3)CS[C@H]12)c1csc(N)n1)C(=O)O [CEFTAZIDIME],4,0.06,4,0.06,16,8,4,< 0.01,
CO/N=C(\C(=O)N[C@@H]1C(=O)N2C(C(=O)[O-])=C(C[N+]3(C)CCCC3)CS[C@H]12)c1csc(N)n1,> 64,0.12,> 64,,> 64,> 64,64,,
C[C@@H](O)[C@H]1C(=O)N2C(C(=O)O)=C(SCCNC=N)C[C@H]12 [IMIPENEM ANHYDROUS],1,,4,,1,1,4,> 0.1,Activity [16]: inactive; Km [15]: > 2000 µM
CC1(C)S[C@@H]2[C@H](NC(=O)Cc3ccccc3)C(=O)N2[C@H]1C(=O)O,,,,,,,,0.1,Km [15]: 10 µM; Ratio [17]: 10
CCN1CCN(C(=O)N[C@@H](C(=O)N[C@@H]2C(=O)N3[C@@H]2SC(C)(C)[C@@H]3C(=O)O)c2ccccc2)C(=O)C1=O [PIPERACILLIN],2,4,4,1,1,1,1,0.5,MIC (Escherichia coli [18]): 4 µg/mL; MIC (Escherichia coli [19]): 1 µg/mL; MIC [20]: 0.5 µg/mL; MIC [21]: 0.5 µg/mL; Ki [22]: 1 µM; MIC [23]: 4 µg/mL; MIC [24]: 0.5 µg/mL; MIC [25]: 1 µg/mL; Ratio [17]: 100
CO/N=C(\C(=O)N[C@@H]1C(=O)N2C(C(=O)O)=C(COC(N)=O)CS[C@H]12)c1ccco1 [CEFUROXIME],> 64,4,> 64,2,> 64,> 64,> 64,,
CO[C@@]1(NC(=O)C(C(=O)O)c2ccc(O)cc2)C(=O)N2C(C(=O)O)=C(CSc3nnnn3C)CO[C@@H]21 (stereo not given in full) [MOXALACTAM],2,1,1,1,2,2,2,,
CC1(C)S[C@@H]2[C@H](NC(=O)[C@H](C(=O)O)c3ccsc3)C(=O)N2[C@H]1C(=O)O [TICARCILLIN],1,4,> 64,2,1,1,4,0.1,MIC [1]: 1 µg/mL; MIC [3]: 1 µg/mL; MIC (Escherichia coli [8]): 4 µg/mL; MIC [9]: > 64 µg/mL; Km [15]: 40 µM; MIC [12]: 4 µg/mL; MIC [13]: 1 µg/mL; Ratio [17]: 2.5; MIC (Escherichia coli [14]): 2 µg/mL
CC(=O)OCC1=C(C(=O)O)N2C(=O)[C@@H](NC(=O)Cc3cccs3)[C@H]2SC1 [CEPHALOTHIN],32,8,> 64,2,32,32,> 64,0.5,Km [15]: 15 µM; Ratio [17]: 30
CO/N=C(\C(=O)N[C@@H]1C(=O)N2C(C(=O)O)=C(COC(C)=O)CS[C@H]12)c1csc(N)n1 [CEFOTAXIME],> 64,0.25,> 64,0.12,> 64,> 64,> 64,< 0.01,
